Experimental data reported in ChEMBL document CHEMBL1129500, “Substituted 2,5'-Bi-1H-benzimidazoles: topoisomerase I inhibition and cytotoxicity” (J Med Chem, 1996).

Assays:
[1] = tested on: RPMI 8402; test: Cytotoxicity against human lymphoblast cell line RPMI 8402; format: functional, cell-based
Summary of the method: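 RPMI 8402 human lymphoblasts grown in suspension at 37 °C, 5% CO2, in RPMI with 10% heat-inactivated FBS, 2 mM L-glutamine, penicillin and streptomycin. Seeded at 2000 cells/well and exposed to drug continuously for 4 days. Viability read by MTT tetrazolium microtiter assay, giving IC50. Highest dose tested 25 µM.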

[2] = tested on: DNA topoisomerase 1 (Bos taurus); test: Effective concentration against Topoisomerase-I (purified from calf thymus gland) mediated DNA cleavage relative to Hoechst 33342

SMILES	REC [2]	IC50 [1] [nM]
Cc1cccc(-c2nc3cc(-c4nc5cc(C#N)ccc5[nH]4)ccc3[nH]2)c1	100	860
N#Cc1ccc2[nH]c(-c3ccc4[nH]c(-c5cccc6ccccc56)nc4c3)nc2c1	10	650
CN1CCN(c2ccc3[nH]c(-c4ccc5[nH]c(-c6ccc7ccccc7c6)nc5c4)nc3c2)CC1	10	110
Cc1cccc(-c2nc3cc(-c4nc5cc(C(N)=O)ccc5[nH]4)ccc3[nH]2)c1	100	8200
Cc1cccc(-c2nc3cc(-c4nc5cc(N6CCN(C)CC6)ccc5[nH]4)ccc3[nH]2)c1	1	360
NC(=O)c1ccc2[nH]c(-c3ccc4[nH]c(-c5ccccc5)nc4c3)nc2c1	10	> 25000
Cc1ccccc1-c1nc2cc(-c3nc4cc(N5CCN(C)CC5)ccc4[nH]3)ccc2[nH]1	10	590
N#Cc1ccc2[nH]c(-c3ccc4[nH]c(-c5ccccc5)nc4c3)nc2c1	> 100	> 25000
CN1CCN(c2ccc3[nH]c(-c4ccc5[nH]c(-c6ccccc6)nc5c4)nc3c2)CC1	1	490
CN1CCN(c2ccc3[nH]c(-c4ccc5[nH]c(-c6cccc7ccccc67)nc5c4)nc3c2)CC1	20	330
Cc1ccc(-c2nc3cc(-c4nc5cc(C#N)ccc5[nH]4)ccc3[nH]2)cc1	1	570
Cc1ccc(-c2nc3cc(-c4nc5cc(C(N)=O)ccc5[nH]4)ccc3[nH]2)cc1	10	> 25000

The next lines start with results.

REC [2]	SMILES	IC50 [1] [nM]
1	Cc1ccc(-c2nc3cc(-c4nc5cc(N6CCN(C)CC6)ccc5[nH]4)ccc3[nH]2)cc1	830
10	N#Cc1ccc2[nH]c(-c3ccc4[nH]c(-c5ccc6ccccc6c5)nc4c3)nc2c1	130
> 100	Cc1ccccc1-c1nc2cc(-c3nc4cc(C#N)ccc4[nH]3)ccc2[nH]1	1200
20	NC(=O)c1ccc2[nH]c(-c3ccc4[nH]c(-c5cccc6ccccc56)nc4c3)nc2c1	3700
100	NC(=O)c1ccc2[nH]c(-c3ccc4[nH]c(-c5ccc6ccccc6c5)nc4c3)nc2c1	740
100	Cc1ccccc1-c1nc2cc(-c3nc4cc(C(N)=O)ccc4[nH]3)ccc2[nH]1	8200
